Source: BindingDB's records for doi:10.1021/jm970235u (Takeda Chemical Industries, 1998)
Peptide text beside a SMILES is read from it.

What follows are compounds tested against Integrin alpha-IIb/beta-3 (Homo sapiens, UniProt P08514+P05106) (assay: Concentration required to inhibit adenosine diphosphate (ADP) induced aggregation of human platelets by 50% in vitro.).
Sequence of Integrin alpha-IIb/beta-3 (P05106 27-788 limits assumed): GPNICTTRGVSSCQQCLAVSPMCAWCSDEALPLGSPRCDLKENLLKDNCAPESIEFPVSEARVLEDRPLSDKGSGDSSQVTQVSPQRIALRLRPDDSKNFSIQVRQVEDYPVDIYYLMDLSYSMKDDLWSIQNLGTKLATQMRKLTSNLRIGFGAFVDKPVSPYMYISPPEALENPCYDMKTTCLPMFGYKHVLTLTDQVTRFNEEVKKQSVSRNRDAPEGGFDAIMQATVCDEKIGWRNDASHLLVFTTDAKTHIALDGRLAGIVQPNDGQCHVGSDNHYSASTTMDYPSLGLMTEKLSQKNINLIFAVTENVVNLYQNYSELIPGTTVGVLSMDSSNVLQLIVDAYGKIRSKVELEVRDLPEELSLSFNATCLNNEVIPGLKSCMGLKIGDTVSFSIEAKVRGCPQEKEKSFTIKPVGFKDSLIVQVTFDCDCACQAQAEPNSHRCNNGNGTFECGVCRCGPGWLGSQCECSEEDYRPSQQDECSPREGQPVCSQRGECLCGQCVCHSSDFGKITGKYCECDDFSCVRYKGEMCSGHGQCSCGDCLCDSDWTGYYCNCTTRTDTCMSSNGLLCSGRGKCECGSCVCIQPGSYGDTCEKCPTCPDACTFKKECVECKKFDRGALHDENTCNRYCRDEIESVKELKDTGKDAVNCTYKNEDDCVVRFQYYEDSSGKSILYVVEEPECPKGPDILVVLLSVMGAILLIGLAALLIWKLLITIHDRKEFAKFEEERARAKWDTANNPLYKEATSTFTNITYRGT
Sequence of Integrin alpha-IIb/beta-3 (P08514 32-887 limits assumed): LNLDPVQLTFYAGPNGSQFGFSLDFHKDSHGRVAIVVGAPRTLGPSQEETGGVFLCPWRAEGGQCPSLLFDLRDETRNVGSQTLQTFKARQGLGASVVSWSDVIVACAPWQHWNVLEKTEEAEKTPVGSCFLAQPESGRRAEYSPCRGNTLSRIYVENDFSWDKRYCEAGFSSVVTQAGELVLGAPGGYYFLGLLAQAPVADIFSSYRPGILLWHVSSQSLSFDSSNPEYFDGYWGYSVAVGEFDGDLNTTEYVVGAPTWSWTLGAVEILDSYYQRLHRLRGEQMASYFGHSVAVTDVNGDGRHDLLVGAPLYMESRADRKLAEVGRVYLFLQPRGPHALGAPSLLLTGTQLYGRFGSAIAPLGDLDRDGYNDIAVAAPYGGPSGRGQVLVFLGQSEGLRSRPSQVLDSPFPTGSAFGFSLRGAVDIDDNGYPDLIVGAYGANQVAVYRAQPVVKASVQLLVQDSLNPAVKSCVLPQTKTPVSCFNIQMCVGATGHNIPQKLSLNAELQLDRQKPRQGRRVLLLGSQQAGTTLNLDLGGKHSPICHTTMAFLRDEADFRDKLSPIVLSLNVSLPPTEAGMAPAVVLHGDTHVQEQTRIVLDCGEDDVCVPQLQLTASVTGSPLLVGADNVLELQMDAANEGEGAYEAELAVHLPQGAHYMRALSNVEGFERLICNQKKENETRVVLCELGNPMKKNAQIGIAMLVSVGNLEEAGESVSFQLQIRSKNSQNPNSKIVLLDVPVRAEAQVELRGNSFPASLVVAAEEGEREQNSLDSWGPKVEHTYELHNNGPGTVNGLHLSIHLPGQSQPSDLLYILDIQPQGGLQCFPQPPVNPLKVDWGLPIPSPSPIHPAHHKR
Sequence of Integrin alpha-IIb/beta-3 (P08514 891-1039 limits assumed): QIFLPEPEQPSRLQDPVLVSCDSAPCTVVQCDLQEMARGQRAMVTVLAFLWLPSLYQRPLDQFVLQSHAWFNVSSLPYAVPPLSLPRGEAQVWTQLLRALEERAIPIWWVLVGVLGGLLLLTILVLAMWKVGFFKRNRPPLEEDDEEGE
Summary of the method: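 PRP obtained by centrifugation and adjusted to […]. PRP stirred at 1000 rpm and prewarmed 2 min at 37 °C with compound. Submaximal ADP added; light-transmittance aggregometry.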
`NCCCc1ccc(C(=O)NCC(=O)N2CCN(CC(=O)O)C(=O)[C@@H]2CC(=O)O)cc1` [((S)-1-{2-[4-(3-Amino-propyl)-benzoylamino]-acetyl}-4-carboxymethyl-3-oxo-piperazin-2-yl)-acetic acid] showed an IC50 of 1030 nM.
In the case of `COC(=O)C[C@@H]1C(=O)N(CC(=O)O)CCN1C(=O)CNC(=O)c1ccc(C(=N)N)cc1` [{(R)-4-[2-(4-Carbamimidoyl-benzoylamino)-acetyl]-3-methoxycarbonylmethyl-2-oxo-piperazin-1-yl}-acetic acid], the IC50 is reported as 580 nM.
`N=C(N)c1ccc(C(=O)NCC(=O)N2CCN(CC(=O)O)C(=O)C2)cc1` [{4-[2-(4-Carbamimidoyl-benzoylamino)-acetyl]-2-oxo-piperazin-1-yl}-acetic acid] was tested, and the IC50 was 94 nM.
Work on `N=C(N)NCC1CCC(C(=O)NCC(=O)N2CCN(CC(=O)O)C(=O)[C@@H]2CC(=O)O)CC1` (stereo partly drawn) [((S)-4-Carboxymethyl-1-{2-[(4-guanidinomethyl-cyclohexanecarbonyl)-amino]-acetyl}-3-oxo-piperazin-2-yl)-acetic acid] yielded an IC50 of 1100 nM.
`N=C(N)c1ccc(C(=O)NCC(=O)N2CCN(CC(=O)O)C(=O)[C@@H]2CC(N)=O)cc1` [{(S)-4-[2-(4-Carbamimidoyl-benzoylamino)-acetyl]-3-carbamoylmethyl-2-oxo-piperazin-1-yl}-acetic acid] was tested, and the IC50 was 740 nM.
Compound `N=C(N)c1ccc(C(=O)NCC(=O)N2CCN(CC(=O)O)C(=O)[C@@H]2Cc2ccccc2)cc1` [{(S)-3-Benzyl-4-[2-(4-carbamimidoyl-benzoylamino)-acetyl]-2-oxo-piperazin-1-yl}-acetic acid] has an IC50 of 110 nM.
In the case of `N=C(N)c1ccc(C(=O)NCC(=O)N2CCN(CC(=O)O)C(=O)[C@@H]2CCC(=O)O)cc1` [3-{(S)-1-[2-(4-Carbamimidoyl-benzoylamino)-acetyl]-4-carboxymethyl-3-oxo-piperazin-2-yl}-propionic acid], the IC50 is reported as 52 nM.
For `CN(C)CCc1ccc(C(=O)NCC(=O)N2CCN(CC(=O)O)C(=O)[C@@H]2CCC(=O)O)cc1` [3-((S)-4-Carboxymethyl-1-{2-[4-(2-dimethylamino-ethyl)-benzoylamino]-acetyl}-3-oxo-piperazin-2-yl)-propionic acid], the IC50 was 2500 nM.
`N=C(N)c1ccc(C(=O)NCC(=O)N2CCN([C@@H](Cc3ccccc3)C(=O)O)C(=O)[C@@H]2CC(=O)O)cc1` [(S)-2-{(S)-4-[2-(4-Carbamimidoyl-benzoylamino)-acetyl]-3-carboxymethyl-2-oxo-piperazin-1-yl}-3-phenyl-propionic acid] was tested, and the IC50 was 4100 nM.
For `N=C(N)NCc1ccc(C(=O)NCC(=O)N2CCN(CC(=O)O)C(=O)[C@@H]2CC(=O)O)cc1` [{(S)-4-Carboxymethyl-1-[2-(4-guanidinomethyl-benzoylamino)-acetyl]-3-oxo-piperazin-2-yl}-acetic acid], the IC50 was 560 nM.
Work on `N=C(N)NCCCCC(=O)NCC(=O)N1CCN(CC(=O)O)C(=O)[C@@H]1CC(=O)O` [{(S)-4-Carboxymethyl-1-[2-(5-guanidino-pentanoylamino)-acetyl]-3-oxo-piperazin-2-yl}-acetic acid] yielded an IC50 of 3600 nM.
Compound `NCCc1ccc(C(=O)NCC(=O)N2CCN(CC(=O)O)C(=O)[C@@H]2CC(=O)O)cc1` [((S)-1-{2-[4-(2-Amino-ethyl)-benzoylamino]-acetyl}-4-carboxymethyl-3-oxo-piperazin-2-yl)-acetic acid] has an IC50 of 130 nM.
Compound `COC(=O)CC[C@H]1C(=O)N(CC(=O)O)CCN1C(=O)CNC(=O)c1ccc(CCN(C)C)cc1` [3-((S)-4-Carboxymethyl-1-{2-[4-(2-dimethylamino-ethyl)-benzoylamino]-acetyl}-3-oxo-piperazin-2-yl)-propionic acid methyl ester] has an IC50 of 2300 nM.
For `N=C(N)c1ccc(C(=O)NCC(=O)N2CCN(CC(N)=O)C(=O)[C@@H]2CC(=O)O)cc1` [{(S)-1-[2-(4-Carbamimidoyl-benzoylamino)-acetyl]-4-carbamoylmethyl-3-oxo-piperazin-2-yl}-acetic acid], the IC50 was 30000 nM.
Work on `N=C(N)c1ccc(CC(=O)NCC(=O)N2CCN(CC(=O)O)C(=O)[C@@H]2CC(=O)O)cc1` [((S)-1-{2-[2-(4-Carbamimidoyl-phenyl)-acetylamino]-acetyl}-4-carboxymethyl-3-oxo-piperazin-2-yl)-acetic acid] yielded an IC50 of 1200 nM.
With `COC(=O)CC[C@H]1C(=O)N(CC(=O)O)CCN1C(=O)CNC(=O)c1ccc(CCN)cc1` [3-((S)-1-{2-[4-(2-Amino-ethyl)-benzoylamino]-acetyl}-4-carboxymethyl-3-oxo-piperazin-2-yl)-propionic acid methyl ester] the IC50 was 120 nM.
Compound `NC(N)=NCCC[C@H](N)C(=O)NCC(=O)N[C@@H](CC(=O)O)C(=O)N[C@@H](Cc1ccccc1)C(=O)O` [(R)-3-[2-((S)-2-Amino-5-guanidino-pentanoylamino)-acetylamino]-N-((S)-1-carboxy-2-phenyl-ethyl)-succinamic acid] (H-RGDF-OH) has an IC50 of 48000 nM.
`COC(=O)CN1CCN(C(=O)CNC(=O)c2ccc(C(=N)N)cc2)[C@@H](CC(=O)O)C1=O` [{(S)-1-[2-(4-Carbamimidoyl-benzoylamino)-acetyl]-4-methoxycarbonylmethyl-3-oxo-piperazin-2-yl}-acetic acid] was tested, and the IC50 was 2600 nM.
`CN(C)C(N)=Nc1ccc(C(=O)NCC(=O)N2CCN(CC(=O)O)C(=O)[C@@H]2CC(=O)O)cc1` [((S)-4-Carboxymethyl-1-{2-[4-(N',N'-dimethyl-guanidino)-benzoylamino]-acetyl}-3-oxo-piperazin-2-yl)-acetic acid] was tested, and the IC50 was 11000 nM.
With `C[C@@H](C(=O)O)N1CCN(C(=O)CNC(=O)c2ccc(C(=N)N)cc2)[C@@H](CC(=O)O)C1=O` [(S)-2-{(S)-4-[2-(4-Carbamimidoyl-benzoylamino)-acetyl]-3-carboxymethyl-2-oxo-piperazin-1-yl}-propionic acid] the IC50 was 1500 nM.
`NCCc1ccc(C(=O)NCC(=O)N2CCN(CC(=O)O)C(=O)[C@@H]2CCC(=O)O)cc1` [3-((S)-1-{2-[4-(2-Amino-ethyl)-benzoylamino]-acetyl}-4-carboxymethyl-3-oxo-piperazin-2-yl)-propionic acid] gave an IC50 of 110 nM.
For `NCCc1ccc(C(=O)NCC(=O)N2CCN(CC(=O)O)C(=O)C2)cc1` [(4-{2-[4-(2-Amino-ethyl)-benzoylamino]-acetyl}-2-oxo-piperazin-1-yl)-acetic acid], the IC50 was 150 nM.
`NC(N)=Nc1ccc(C(=O)NCC(=O)N2CCN(CC(=O)O)C(=O)[C@@H]2CC(=O)O)cc1` [{(S)-4-Carboxymethyl-1-[2-(4-guanidino-benzoylamino)-acetyl]-3-oxo-piperazin-2-yl}-acetic acid] gave an IC50 of 350 nM.
Compound `N=C(N)c1cccc(C(=O)NCC(=O)N2CCN(CC(=O)O)C(=O)[C@@H]2CC(=O)O)c1` [{(S)-1-[2-(3-Carbamimidoyl-benzoylamino)-acetyl]-4-carboxymethyl-3-oxo-piperazin-2-yl}-acetic acid] has an IC50 of 13000 nM.
In the case of `N=C(N)c1ccc(C(=O)NCC(=O)N2CCN(CC(=O)O)C(=O)[C@@H]2CC(=O)O)cc1`, the IC50 is reported as 110 nM.
Work on `N=C(N)N1CCC(C(=O)NCC(=O)N2CCN(CC(=O)O)C(=O)[C@@H]2CC(=O)O)CC1` [((S)-1-{2-[(1-Carbamimidoyl-piperidine-4-carbonyl)-amino]-acetyl}-4-carboxymethyl-3-oxo-piperazin-2-yl)-acetic acid] yielded an IC50 of 800 nM.
`COC(=O)C[C@H]1C(=O)N(CC(=O)O)CCN1C(=O)CNC(=O)c1ccc(CCN)cc1` [((S)-4-{2-[4-(2-Amino-ethyl)-benzoylamino]-acetyl}-3-methoxycarbonylmethyl-2-oxo-piperazin-1-yl)-acetic acid] was tested, and the IC50 was 78 nM.
Compound `N=C(N)c1ccc(C(=O)NCC(=O)N2CCN(CCC(=O)O)C(=O)[C@@H]2CC(=O)O)cc1` [3-{(S)-4-[2-(4-Carbamimidoyl-benzoylamino)-acetyl]-3-carboxymethyl-2-oxo-piperazin-1-yl}-propionic acid] has an IC50 of 30000 nM.
Work on `COC(=O)CC[C@H]1C(=O)N(CC(=O)O)CCN1C(=O)CNC(=O)c1ccc(C(=N)N)cc1` [3-{(S)-1-[2-(4-Carbamimidoyl-benzoylamino)-acetyl]-4-carboxymethyl-3-oxo-piperazin-2-yl}-propionic acid methyl ester] yielded an IC50 of 90 nM.
